According to ChEMBL document CHEMBL4513216, “Probing the Open Global Health Chemical Diversity Library for Multistage-Active Starting Points for Next-Generation Antimalarials” (ACS Infect Dis, 2020):

Assay: Toxicity liver stage against HepG2, at 10uM
Assay type: cell-based
Design: test concentration 10 uM, cell line HepG2-A16-CD81EGFP
Settings: human, HepG2-A16-CD81EGFP cells; read-out: INHIBITION
Summary of the method: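 Uninfected HepG2-A16-CD81EGFP cells, 3 × 10^3 per well, 1536-well, plated on prespotted compound at 10 μM final, parasite-free screening media added to match infected plates; puromycin 10 μM positive, DMSO 0.5% negative; run in parallel with 48 h PbLuc assay at 37 °C, 5% CO2; viability by CellTiter-Glo luminescence, normalized to controls.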

SMILES	cytotoxicity at 10 µM
c1cnc(N2C[C@H]3CCC[C@@H](CN4CCCC4)[C@H]3C2)nc1	-4.22%
CC(=O)N1CCCC2(C1)CN(C(=O)C1CCCCC1)CCO2 (configuration not stated)	2.08%
CC(=O)N1CCC2(C1)CN(C(=O)C1CCOC1)C2 (configuration not stated)	4.88%
O=c1[nH]nc2nc(N3CCSCC3)ccn12	-13.5%
Cc1noc(C)c1C(=O)N1CCC2(CCc3ccccc3C(=O)N2)C1 (configuration not stated)	1.75%
Cc1cc2ccncc2n1CC1(O)CCN(C(=O)c2cccnc2)CC1	4.18%
O=C(CC1CCN(c2cccnn2)CC1)NCCO	0.308%
CC(=O)N1CCCC1c1nc(C)c2c(n1)N(Cc1ccccn1)CCC2 (configuration not stated)	0.711%
CCCC(=O)N1CCCC(c2ccccn2)C1 (configuration not stated)	0.0858%
Cc1cnc(-c2nc(O)c3c(n2)CN(C(=O)C2CC2)CC3)cn1	-6.74%
Cc1cc(N2CCCC2c2nc(C)cc(CCC(=O)O)n2)ncn1 (configuration not stated)	-17.1%
COCC(=O)N1CCC(c2cc(C(F)(F)F)c3c(C)noc3n2)CC1	-28%
O=C(N[C@@H]1CC[C@@H](n2ccnc2)[C@@H]1O)c1cc2c(s1)CCC2	-12.7%
Cc1ccc(O)c(CNc2cccc(OCCF)c2)n1	-3.09%
Cc1ccc(CN(CCN(C)C)C(=O)Cc2cn3ccccc3n2)o1	-5.1%
COCCCNC(=O)NCc1ccc(N2CCOC(C)C2)nc1 (configuration not stated)	-5.82%
CN(CCN1CCOC1=O)CC(=O)Nc1cc(F)cc(F)c1	-49.5%
Cc1nn(C)c(Cl)c1CN1CCN(c2nccs2)C(C)C1 (configuration not stated)	-27.1%
CC(NC(=O)N1CCN(c2cccs2)CC1)c1ccncc1 (configuration not stated)	15.8%
CN1CCN(Cc2cccc(NCc3cc[nH]n3)c2)CC1	11.2%
CC(=O)Nc1nc2c(s1)C1(CCN(C)CC1)Nc1ccccc1S2	-14.5%
CCc1noc(C)c1C(=O)N1CCC2(CCCN(CC(C)(C)C)C2=O)C1 (configuration not stated)	3.75%
Cc1cccnc1CNCC1(O)CCCN(CC2CCC2)C1=O (configuration not stated)	-5.51%
Cc1nsc(NC(=O)N2CCCC2C)n1 (configuration not stated)	-38.7%

SMILES	cytotoxicity at 10 µM
CN(C)Cc1nnc(C2CCN(c3nccc(N)n3)CC2)n1C1CC1	-1.99%
CC(C)N1CCC(NCc2cccnc2N(C)C)CC1	21%
CCc1csc(C2CCCN(C(=O)c3cnc[nH]3)C2)n1 (configuration not stated)	1.78%
CCOc1ccc(Cl)c(C(=O)N2CCN(c3ccncc3)CC2)n1	-5.44%
CC(Cn1cccn1)NCCCc1nc(-c2cccs2)no1 (configuration not stated)	-9.8%
CC(C(=O)N1CCCN(c2ccc(C#N)cc2)CC1)n1cccn1 (configuration not stated)	-3.02%
Cn1cc(C(=O)CC2CCCN2C(=O)c2ccncc2F)cn1 (configuration not stated)	0.555%
CC(C(=O)N1CCN(c2ncccn2)CC1)n1cncn1 (configuration not stated)	-1.24%
CC(=O)N1CCCN(C(=O)C(C)n2cncn2)CC1 (configuration not stated)	-0.227%
O=C(c1cccc2c1OCCO2)N1CCCCC1Cn1cccn1 (configuration not stated)	-4.94%
CCOC(=O)N1CCN(Cc2ccc(OCc3nccn3C)cc2)CC1	-9.34%
CCc1nc(CN2CCN(C(=O)c3cnccn3)CC2)cs1	-8.92%
Cc1ccc(C(=O)Nc2cn[nH]c2)cc1C	0.762%
CN(CC(=O)N1CCCC1Cn1cccn1)C1CC1 (configuration not stated)	-9.39%
c1cnn(CCN2CCOC(Cn3cncn3)C2)c1 (configuration not stated)	-0.498%
CC(NC(=O)NCc1cccnc1N1CCCCC1)c1nccs1 (configuration not stated)	-7.95%
COc1ccc(C(C)N2CCN(Cc3nccn3C)CC2)cc1Cl (configuration not stated)	-8.31%
Cc1cccnc1CNc1cc(N2CCCC2CO)ncn1 (configuration not stated)	-10.3%
CC(C)(C)c1cn2nc(N3CCCC3Cn3cncn3)sc2n1 (configuration not stated)	1.43%
Cc1ccc(CN(CCCn2ccnc2)Cc2[nH]cnc2C)s1	-22.8%
O=C(NC1CCCC1)c1cc(C2CCCNC2)n[nH]1 (configuration not stated)	5.27%
CN(C)c1ncc(C2Nc3ccccc3C3=NCCCN32)cn1 (configuration not stated)	-23.2%
O=C(Cc1cccc(F)c1)N1C[C@H]2CN(Cc3ccccn3)C[C@H]2C1	-2.25%
